Structures are written as SMILES. Calls of active or inactive are those of the source.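 How the source made its calls: active means change in binding activity of 20% or more in either direction; inactive means change in binding activity under 20%.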

The assay relates to HepG2 proliferation, sulforhodamine B absorbance, 7-10 days. Kind of assay: growth effect on ER-negative hepatoma cells – cell-based, absorbance, HepG2, counter-screen for AHR activator project, late-stage follow-up (AID 602173). The settings on record: at 10 µM. The essentials:
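Material: Human hepatoma HepG2 cells, estrogen receptor-negative | Amount: 2,000 cells per well | Doses: One dose, 10 µM compound | Times: 24 h pre-culture, 37 °C exposure | Measured by: SRB absorbance at 490 nm, 650 nm corrected | Read-out: Stained cell mass as percent of DMSO-treated wells, negative for inhibition | Control set: DMSO-treated wells as vehicle reference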
For orientation: A counterscreen serves to expose hits that act by an unwanted route or on another target.
For `CCOc1ccc(-c2cc(C)n3nc(C(N)=O)cc3n2)cc1`, the proliferation change, negative = inhibition was 11.8% (inactive).

For the compound `COc1ccccc1NC(=O)c1ccc(C(=O)Nc2ccccc2OC)nc1`, the proliferation change, negative = inhibition is -49.8%.

Turning to `CCOC(=O)Cc1cc(-c2ccc(O)cc2)nc2ccc3ccccc3c12`, the proliferation change, negative = inhibition was -29%.

As for `Cn1c(C(=O)N2CCC(C(N)=O)CC2)cc2cc(Cl)ccc21`, the proliferation change, negative = inhibition was 3.8% (inactive).

As for `COc1ccc(NC(=O)c2cccc3c(Br)cccc23)cc1`, the proliferation change, negative = inhibition is -38.5%.

Take `Cc1nnc(N2C(=O)c3cccc4c([N+](=O)[O-])ccc(c34)C2=O)s1`: the proliferation change, negative = inhibition is -12.8% (inactive).

As for `Cc1nc(N)nc(Nc2ccc(Cl)cc2)c1Br`, the proliferation change, negative = inhibition was -19.5% (inactive).

For `Cc1ccc(-c2cc(-c3cccs3)[nH]n2)c(O)c1`, the proliferation change, negative = inhibition was -97.5%.

As for `Cc1c(-c2ccn[nH]2)cc(NC(=O)c2ccc(Cl)cc2)c(=O)n1N`, the proliferation change, negative = inhibition is -6% (inactive).

Turning to `Cc1csc(SCC(=O)Nc2ccc(Cl)cn2)n1`, the proliferation change, negative = inhibition was 12.2% (inactive).
